# Assay outcomes: PubChem, several laboratories
# In the library only some 2.9% were active in any assay of this set; here they are far more common.
# CRFR2-BP antag: CRF-BP/CRF-R2 complex antagonism. AID 588475. inhibition, % at 11.8 µM. HEK293 CRF-R2/CRF-BP, CRF-induced calcium fluorescence. 350,000 compounds, 0.59% hits;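 active = inhibition of the ligand-induced calcium signal above about 50% at the single tested concentration, limit read from the data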
# Tn6 DDE FP: DD(E)-Tn6 binding inhibition, primary FP screen. Fibrin DD(E) TRITC-Tn6 fluorescence polarization displacement. inhibition, % at 8.3 µM. P02675. 370,000 compounds, 0.21% hits;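 active = inhibition above a per-campaign cutoff: mean of compounds within control limits plus 3 SD, cut at about 15% in these data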;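 also: 0% = median of all compound wells on the plate and 100% = blocking peptide control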
# NRP1-CendR mod: alters CendR peptide binding to human NRP-1; O14786; FAM-RPARPAR peptide binding to NRP-1, fluorescence polarization; inhibition, % at 25 µM; 360,000 compounds, 0.85% hits;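 active = inhibition or corrected inhibition above about 18%, plus a signal ratio from 0.5 to 1.5, limit read from the data, passing the limit was not always enough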
# CRFR2-BP ag: agonists of human CRF-binding protein/CRF-R2 receptor complex | HEK293 CRF-R2/CRF-BP, calcium dye fluorescence (FLIPR); percent of saturating CRF peptide response | activation, % at 13.2 µM | 350,000 compounds, 0.46% hits;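 active = activation of at least 50%, plus an integration ratio under a set limit after plate pattern correction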;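 also: plate controls were neutral control wells without compound for no effect and CRF at EC100 for full effect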
# DDE Tn7 FP inh: DD(E)-Tn7 binding inhibition, primary FP screen | FP displacement of FITC-Tn7 peptide from fibrin DD(E); 0% = median of compound wells per plate | 370,000 compounds, 0.13% hits | inhibition, % at 8.3 µM;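 active = inhibition above the mean of compounds falling within the control limits plus 3 SD of them, cut at about 14% in these data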;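 also: 0% = plate median of compound wells and 100% = 10 µM Aha-Tn7 peptide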
#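 Assay system: Fibrin-DD(E) protein isolated from polymerized human fibrin clots; read-out basis: percent inhibition; medium: Tris/NaCl/CaCl2 buffer, pH 7.8; signal: FP measurement; incubation: 10 min plus 3 h, room temperature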
# proKLK7 act: proKLK7 (human) activation, primary screen. purified proKLK7, EDANS-DABCYL substrate fluorescence; 100% is mature enzyme control, 0% vehicle. activation, % at 7 µM. 370,000 compounds, 0.9% hits;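 active = activation above the mean of all tested compounds plus 3 SD, computed per campaign excluding outliers beyond control limits, cut at about 13% in these data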
# Target sequence (P49862 whole entry, looked up): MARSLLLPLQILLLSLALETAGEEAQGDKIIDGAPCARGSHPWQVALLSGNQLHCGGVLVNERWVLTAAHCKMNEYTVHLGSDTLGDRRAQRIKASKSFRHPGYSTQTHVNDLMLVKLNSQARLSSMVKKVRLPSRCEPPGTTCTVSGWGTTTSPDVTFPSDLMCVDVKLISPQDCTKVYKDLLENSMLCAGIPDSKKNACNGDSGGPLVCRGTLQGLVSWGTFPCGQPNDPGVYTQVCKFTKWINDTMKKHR
# DDE Tn6 FP ctr: counter-screen hit for Tn6 peptide-fibrin DD(E) binding disruption; shares compounds with Tn6 DDE FP; TRITC-Tn6 fluorescence polarization displacement; 0% = median of compound wells, not DMSO; inhibition, % at 8.3 µM; 680 compounds, 2% hits;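 active = inhibition above the mean of test compounds lying between the control limits plus 3 SD of those, cut at about 14% in these data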;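 also: 0% = median of compound wells and 100% = wells with Aha-Tn7 blocking peptide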
# DDE Tn6 confirm: DD(E)-Tn6 binding inhibition, FP confirmation; shares compounds with Tn6 DDE FP; FP displacement of TRITC-Tn6 peptide from DD(E); 0% = per-plate median of test wells; inhibition, % at 8.3 µM; 680 compounds, 10% hits;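 active = inhibition above the mean of compounds lying within the control limits plus 3 SD, cut at about 16% in these data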;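 also: 100% = high control wells holding a competing inhibitor peptide at 10 µM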
# The depositor's hits bear a star; nt = not tested or not shown; + = active, no number.
SMILES,CRFR2-BP antag,Tn6 DDE FP,NRP1-CendR mod,CRFR2-BP ag,DDE Tn7 FP inh,proKLK7 act,DDE Tn6 FP ctr,DDE Tn6 confirm
CNc1ccc(/C=C2\CSc3ccccc3C2=O)cc1[N+](=O)[O-],7,19*,18,0,-2,-1,4,5
CC(C)N1Cc2nnn(Cc3ccccc3)c2-c2ccccc2S1(=O)=O,nt,3,nt,nt,-5,-1,nt,nt
NC1=[N+](Cc2ccccc2)C[C@H]2C(=C3CCCC[C@H]3n3c(=O)n(-c4ccccc4)c(=O)n32)N1,nt,-5,nt,nt,-7,0,nt,nt
CC(C)(C)S(=O)(=O)N1Cc2cc(CO)ccc2[C@@H]1CCO,nt,-6,nt,nt,4,0,nt,nt
Oc1[nH]c2ccccc2c1N=Nc1ccccc1,2,-5,134,10,1,1,nt,nt
CC1=CC(=O)C=CC1=Nc1ccc(N(C)C)cc1,nt,22*,3,nt,-7,0,2,-2
O=C(Nc1ccccc1F)Oc1cccc(OC(=O)Nc2ccccc2F)c1,4,15*,-6,0,0,0,-1,0
CNc1ccc2c3c(cccc13)C(=O)N(C)C2=O,-118,47*,143,170*,-6,5,53*,43*
Cc1cccc(-c2cccc3c4c([nH]c23)[C@@H]2C[C@H](N(C)C(=S)Nc3ccc(C#N)cc3)[C@H]([C@H](C)O)CN2CC4)c1,nt,-2,nt,nt,-8,1,nt,nt
Cc1cc(C)c2nc3sc(=Cc4ccc(-c5ccccc5C(=O)O)o4)c(=O)n3c2c1,nt,1,-71,nt,-3,0,nt,nt
O=Nc1c(O)n(Cc2ccc(Cl)cc2)c2ccccc12,-27,10,-3,0,-3,0,nt,nt
Cc1nn(-c2ccccc2)cc1C(c1c(N)[nH]c(=S)[nH]c1=O)c1c(N)[nH]c(=S)[nH]c1=O,-4,15*,-43,0,1,1,-7,-28
CC(=O)Nc1nc2cc3c(cc2s1)OCO3,7,16*,5,1,5,0,4,4
O=C(OCc1cc([N+](=O)[O-])cc2c1OCOC2)c1ccccn1,-2,18*,22,1,-3,0,0,-3
C[C@H](CO)N1C[C@H](C)[C@@H](CN(C)S(=O)(=O)c2ccc(F)cc2)Oc2ccc(NC(=O)Nc3ccc(C(F)(F)F)cc3)cc2C1=O,5,42*,0,3,0,0,5,4
c1ccc(-c2nc(-n3ccnc3)nc(-n3ccnc3)n2)cc1,-7,15*,-10,1,7,1,2,-3
O=C(NC1CCCCN(Cc2cccc(F)c2)C1=O)c1cccc(C(F)(F)F)c1 (stereo not drawn),nt,-5,nt,nt,-3,0,nt,nt
COc1ccc(S[C@]2(C(=O)N(C)C)CC(=O)N(S(=O)(=O)c3ccc(F)cc3)[C@@H]2c2ccc(OC)cc2)cc1,nt,9,nt,nt,-2,1,nt,nt
CC(C)N1CCCCC(NC(=O)c2cccc(F)c2)C1=O (stereo not drawn),nt,-1,nt,nt,4,1,nt,nt
O=C1c2ccccc2C(=O)c2c(O)c(O)cc(O)c21,52*,65*,16,4,3,0,7,88*
CCn1c2ccccc2c2cc(NC(=O)COC(=O)c3ccc(F)cc3Cl)ccc21,nt,-4,nt,nt,0,0,nt,nt
C=C1CCN(c2ccc(C(=O)NCc3ccc(OC)cc3)cc2[N+](=O)[O-])CC1,23,15*,18,-3,-1,-1,-3,-6
COc1ccc(-c2cc(C(=O)NN=Cc3ccc(-c4ccccc4)cc3)[nH]n2)cc1,nt,-2,nt,nt,2,1,nt,nt
COc1ccccc1NS(=O)(=O)c1cccc(NC(=O)Nc2cccc(Cl)c2)c1,-6,43*,-2,5,5,1,9,17*
CCN(CC)c1ccc2nc3ccc(N)cc3[n+](-c3ccccc3)c2c1,0,+,9,2,2,0,-1,93*
